# Screening results: PubChem, The Scripps Research Institute Molecular Screening Center
# Only some compounds are listed: those with a hit (about 4.6% of all), similar ones and a draw of the others.
# TAAR1 antag: antagonists of human TAAR1. inhibition, % at 3 µM. CHO RD-HGA16 TAAR1, Fluo-8 calcium fluorescence, antagonist. 1.5% of 360,000 active. Q96RJ0;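 active means inhibition above a per-plate cutoff, the mean inhibition of test compounds on that plate plus 3 SD, cut at about 49% in these data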
# Target sequence (Q96RJ0 whole entry, looked up): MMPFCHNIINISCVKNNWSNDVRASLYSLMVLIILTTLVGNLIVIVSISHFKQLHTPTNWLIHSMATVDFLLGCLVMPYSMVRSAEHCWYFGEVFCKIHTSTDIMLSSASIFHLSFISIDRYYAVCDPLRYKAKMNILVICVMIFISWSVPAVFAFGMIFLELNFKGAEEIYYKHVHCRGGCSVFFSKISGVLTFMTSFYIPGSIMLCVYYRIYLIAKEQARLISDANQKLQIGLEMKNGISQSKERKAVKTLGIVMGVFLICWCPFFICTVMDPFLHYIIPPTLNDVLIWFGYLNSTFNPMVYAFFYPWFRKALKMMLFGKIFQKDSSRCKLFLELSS
#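 System: RD-HGA16 CHO cells with stable hTAAR1 and Gα16 | Probe or stimulus: EC80 β-phenethylamine stimulus | Dosing: 3 µM, single point | Times: Dye loading 75 min at 37 °C, then 30 min room temperature | Measured by: Fluo-8 calcium-sensitive fluorescence | Read-out basis: % inhibition of agonist calcium response | Replicates: n of 1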
# GPR7 antag: antagonists of human GPR7 (neuropeptides B/W receptor 1); GPR7-expressing cells, fluorescence antagonist assay; inhibition, % at 4.4 µM; 1.1% of 290,000 active; in the data active means inhibition above about 16%, passing the limit was not always enough;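 further: cells stimulated with the agonist NPW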
# Target sequence (P48145 whole entry, looked up): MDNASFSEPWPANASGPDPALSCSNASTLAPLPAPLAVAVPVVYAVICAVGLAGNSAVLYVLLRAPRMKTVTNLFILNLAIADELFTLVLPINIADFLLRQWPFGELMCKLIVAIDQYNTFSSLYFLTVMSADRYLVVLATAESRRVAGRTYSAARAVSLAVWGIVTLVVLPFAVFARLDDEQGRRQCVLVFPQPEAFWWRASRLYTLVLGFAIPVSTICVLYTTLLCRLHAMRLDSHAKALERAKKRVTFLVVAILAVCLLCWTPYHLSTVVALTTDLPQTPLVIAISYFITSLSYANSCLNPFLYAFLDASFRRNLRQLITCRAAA
# CHO parental Ca: signal in parental CHO cells, OX1R antagonist counter-screen. parental CHO-K1, ATP-induced calcium, Fluo-8 fluorescence. inhibition, % at 5.6 µM. 0.63% of 330,000 active;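 active means inhibition above that plate's mean sample inhibition plus 3 SD, cut at about 26% in these data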
#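 test system = CHO parental line | reagent = ATP stimulus | measured by = intracellular calcium via Fluo-8 no-wash fluorescent dye | control set = ATP and no-ATP DMSO wells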
# OX1R antag-1: antagonists of human orexin 1 receptor | 0.43% of 330,000 active | inhibition, % at 5 µM | CHO/OX1R cells, Fluo-8 calcium fluorescence, orexin A | O43613;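 active means inhibition above its plate's threshold, mean inhibition of all tested compounds on the plate plus 3 SD, cut at about 37% in these data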
# TAAR1 agonist: agonists of human TAAR1; AID 624467; Q96RJ0; activation, % at 3 µM; CHO RD-HGA16 TAAR1, Fluo-8 calcium fluorescence; vehicle wells 0%, saturating PEA agonist 100%; 0.99% of 360,000 active;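 active means activation above the mean activation of all test compounds in the run plus 3 SD, cut at about 38% in these data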
#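 System: CHO RD-HGA16 cells carrying human TAAR1 plus Gα16; Incubation: 17-24 h seeding, 75 min 37 °C dye, 30 min RT; Measured by: Fluo-8 fluorescence, 5 s baseline then 140 s kinetic read; Control set: DMSO and PEA EC100; Replication: single well for each compound.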
# OX1R antag-2: OX1R (human) antagonism | inhibition, % at 6.6 µM | AID 485270 | O43613 | 1.8% of 330,000 active | OX1R-expressing cells, FRET antagonist read-out; in the data active means inhibition mostly above about 38%, no sharp cut-off; inactive means mostly below about 40%
# OX1R HTRF conf: confirmation of human orexin 1 receptor antagonists, HTRF format; OX1R-expressing cells, HTRF antagonist assay; AID 492964; inhibition, % at 6.6 µM; shares compounds with OX1R antag-2; 49% of 1,800 active; in the data active means inhibition above about 55%;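 further: CHO cells expressing OX1R stimulated with orexin A at about EC80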
# CHO-K1 HTRF cnt: signal in parental CHO-K1 cells, OX1R antagonist counter-screen; shares compounds with OX1R antag-2; HTRF counterscreen; inhibition, % at 6.6 µM; 48% of 1,800 active; AID 493232; in the data active means inhibition above about 17%
# Numbers stand for hits; n = inactive; x = no result shown; + = active, no number; ! = a repeat was not active.
SMILES,TAAR1 antag,GPR7 antag,CHO parental Ca,OX1R antag-1,TAAR1 agonist,OX1R antag-2,OX1R HTRF conf,CHO-K1 HTRF cnt
O=C(O)CCCCCNS(=O)(=O)c1cccc2c1C(=O)c1ccccc1C2=O,n,n,n,n,n,138,55,86
COc1ccc(Br)cc1/C=C/C(=O)Nc1ccc(C)cc1,n,n,n,n,n,94.6,68.5,21.6
CCOc1ccc(N=Nc2ccc(O)c3ncccc23)cc1,n,n,x,x,n,x,x,x
COC(=O)c1cccc(NC(=S)NC(C)C)c1,n,n,n,n,n,n,x,x
CCCCN(C)Cc1c(O)ccc2c(-c3ccccc3)cc(=O)oc12,n,n,n,n,n,85.1,n,n
O=[N+]([O-])c1cccc(-c2nnc3ccccn23)c1,x,n,n,n,x,n,x,x
COc1ccc(CC(=O)Nc2nnc(SCC(=O)NCc3ccco3)s2)cc1OC,n,n,n,n,n,n,x,x
CCOc1ccc(N=Nc2c(=O)[nH]n3c(C)cc(C)nc23)cc1,n,n,n,n,n,149,64,74
CN1CCN(C(=O)Nc2ccccc2)CC1,n,n,n,n,n,91.5,n,n
CN(C)/C=C1/Oc2c(ccc3ccccc23)C1=O,n,n,n,n,n,88,85,n
Cc1ccc(C)c(NS(=O)(=O)c2ccc(NC(=O)CSc3ccc(Cl)cc3)cc2)c1,n,n,n,n,n,n,x,x
O=C(CN1C(=O)CC(c2ccccc2)S(=O)(=O)c2ccccc21)N1CCCCC1 (stereo not given),n,n,n,n,n,n,x,x
CCC(=O)Nc1ccc(C(=O)NNC(=O)c2ccc([N+](=O)[O-])cc2)cc1,n,n,n,n,n,158,n,34
CCOC(=O)COc1ccc2cc(C(=O)OCC)c(=O)oc2c1,n,n,n,n,n,110.4,n,38.4
O=C(COC(=O)/C=C/c1ccc(Cl)cc1)Nc1ccc2[nH]c(=O)[nH]c2c1,n,x,n,n,n,n,x,x
CC(=O)c1ccc(Nc2ccc([N+](=O)[O-])c3nonc23)cc1,n,n,n,n,n,78,n,39
N/C(=N\OC(=O)CC(c1ccccc1)c1ccccc1)c1cccnc1,n,n,n,n,n,n,x,x
O=C(COc1ccc2ccc(=O)oc2c1)NCCN1CCOCC1,n,x,x,x,n,x,x,x
O=C(N/N=C/c1ccc(O)cc1)c1cc[n+](Cc2ccccc2)cc1,n,n,n,n,n,90,n,45
N#CC(=C=[N-])c1nc2ccccc2nc1-[n+]1ccccc1,n,n,n,n,n,98.0,63.6!,79.3
COC1C(C)=C(C)C(=O)N1Cc1ccc(F)cc1 (stereo not given),n,n,n,n,n,n,x,x
CC(c1ccco1)N(C(=O)c1ccc(Cl)c([N+](=O)[O-])c1)c1ccccn1 (stereo not given),n,n,n,n,n,n,x,x
Nn1c(SCC(=O)Nc2nccs2)nnc1-c1cccnc1,n,x,n,n,n,n,x,x
NS(=O)(=O)c1ccc(Nc2ccc([N+](=O)[O-])c3nonc23)cc1,n,n,n,n,n,132,n,63
COc1ccc([C@H]2CC(=O)C=C(c3cccc(CO)c3)C2)cc1,n,x,n,n,n,n,x,x
SMILES,TAAR1 antag,GPR7 antag,CHO parental Ca,OX1R antag-1,TAAR1 agonist,OX1R antag-2,OX1R HTRF conf,CHO-K1 HTRF cnt
CNc1nc(N2CCc3ccccc32)ncc1F,n,n,n,n,n,89,83,n
CCOC(=O)c1c(NC(=O)C2C3CCC(O3)C2C(=O)O)sc2c1CCCC2 (stereo not given),n,n,n,n,n,n,x,x
O=C(NC(=S)Nc1cccc2cccnc12)c1cccs1,n,n,n,n,n,94.8,92.6,n
Cc1nnc(N/N=C/c2ccccc2O)n1N,n,n,n,n,n,160,n,n
CC(C)[C@H](NC(=O)[C@@H]1CSC2c3ccccc3C(=O)N21)C(=O)N1CCCCC1 (stereo not given in full),n,n,n,n,n,n,x,x
O=C1C(Cl)=C(NCCCO)C(=O)c2ccccc21,n,n,n,n,n,+,67,104
CCOc1ccccc1-c1cnc(NC)cn1,n,x,x,x,n,x,x,x
O=C(CSc1nc2ccccc2c2nc3ccccc3n12)NCc1ccco1,n,n,n,n,n,80.9,62.4,n
O=C(NCCS(=O)(=O)NCc1ccccc1Cl)c1ccc2c(c1)OCO2,n,x,n,n,n,n,x,x
Cc1ccc(NC(=O)CSCC(=O)Nc2ccc(S(=O)(=O)N3CCOCC3)cc2)cc1,n,n,n,n,n,n,x,x
O=C(C1CCCO1)N1CCN(S(=O)(=O)c2cc(F)ccc2F)CC1 (stereo not given),n,n,n,n,n,n,x,x
O=C(O)CCCC(=O)N1CC(=O)Nc2ccccc21,n,n,n,n,n,n,x,x
O=C(Cc1cccs1)NNC(=O)c1ccccc1Cl,n,x,n,n,n,n,x,x
O=C(CCN1C(=O)C2C3C=CC(C3)C2C1=O)N1CCN(c2ccc([N+](=O)[O-])cc2)CC1 (stereo not given),n,n,n,n,n,n,x,x
O=C(CN1C(=O)C2CC=CCC2C1=O)Nc1nc2ccccc2s1 (stereo not given),n,n,n,n,n,n,x,x
O=C(CSc1nnc(-c2cccs2)n1C1CC1)NC1CCS(=O)(=O)C1 (stereo not given),n,x,n,n,n,n,x,x
Cn1cnc([N+](=O)[O-])c1Oc1cccc2ccccc12,n,n,n,n,n,85,n,n
Cc1cc(C)n(C(=O)c2cc([N+](=O)[O-])cc([N+](=O)[O-])c2)n1,n,n,n,n,n,104,71,62
COc1ccc(CNc2nc(SCC(=O)NCc3ccco3)nc3ccccc23)cc1,n,n,n,n,n,78.8,n,n
COc1ccc(NC(=O)Cn2c(=O)oc3cc(S(=O)(=O)N4CCCC4)ccc32)cc1,n,n,n,n,n,n,x,x
CN(C)c1ccc(N=Nc2nc3ccccc3n2C)cc1,n,n,n,n,n,105.9,107.0,29.1
Cc1ccc2c(ccn3cc4c(c(=O)n(C)c(=O)n4C)c23)c1,n,n,n,n,n,86,88,n
O=C1N=C(N2CCCC2)S/C1=C\c1ccccc1,n,n,n,n,n,147,58,27
CC1(C(=O)Nc2cccc3c2CCCC3)CCN1C(=O)C1(c2ccc(Cl)cc2)CC1 (stereo not given),n,x,x,x,n,x,x,x
CCCC(O)(CCC)C(=O)NN(C(=O)OC)c1ccccc1,n,n,n,n,n,n,x,x
